Data on 18 compounds can be found in PubChem BioAssay.

Broadly, the viability is a read-out of living cells in per cent, often relative to untreated cells. The term inhibition denotes the relative decrease from the control value, in per cent.

Assay [1] in a line: reduced viability of SK-BR-3 breast cancer cells – cell-based, 24 h, human, pilot screen (AID 572).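 Also: compound exposure lasted between 18 and 24 h rather than exactly 24 h; 100% = carrier-treated control wells.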 The settings on record: SK-BR-3 viability, CellTiter-Glo luminescence, at 10 µM, stronger effect = lower value. (In general: Cellular ATP, detected with luciferase, serves as a proxy for viable cell number.)
The nature of assay [2]: HUVEC growth inhibition – cell-based, human, primary screen (AID 575;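 active = viability at or below 30% in both replicate assays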;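 also: 100% = median of untreated cell wells with 0.1% DMSO on each plate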). The settings on record: HUVEC proliferation, CellTiter-Glo luminescence, 72 h; at 10 µM; stronger effect = lower value. The procedure, abridged:
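system = HUVEC primary cells | amount = 1250 cells/well | buffer or medium = supplemented EBM, 2% fetal bovine serum | dosing = single-point 10 µM, DMSO 0.1% final | times = 72 h compound incubation | detection = CTG luminescence | read-out = % viability relative to median vehicle-well signal on each plate | control set = vehicle and MePR control wells | format = collagen-coated 384-well format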

The nature of assay [3]: H69AR cell proliferation blockers – human, duplicate replicates, primary screen (AID 580;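 active = viability at or under a set limit in both replicates, limit being median viability minus 3 SD, cut at about 48% in these data, passing the limit was not always enough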;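 also: 100% = mean luminescence of untreated wells and 0% = no signal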). Conditions: H69AR lung tumor cells viability, ATP luminescence, 72 h; at 10 µM; stronger effect = lower value.
The nature of assay [4]: MRP1 drug-resistance reversers in H69AR cells – cell-based, doxorubicin co-treatment, pilot screen (AID 601;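 active = viability loss from added drug above about 55%, and viability with drug at most 40%, in both replicates, limit read from the data, passing the limit was not always enough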). Conditions: CellTiter-Glo, 72 h, at 10 µM; for differential viability (reversal): stronger effect = higher value.
Assay [5] in a line: yeast transport mutant growth inhibition pilot in 384-well plates, post-Golgi transport modulator project (AID 636; in the data active = inhibition above about 31%). The settings on record: absorbance 615 nm, about 18 h, stronger effect = higher value.
A short description of assay [6]: growth suppression of yeast trafficking mutant, preliminary HTS, modulators of trafficking downstream of Golgi apparatus project, 1536-format plate, OD 615 nm (AID 637; in the data active = inhibition above about 30%). Conditions: yeast transport mutant growth, absorbance 615 nm, 18 h; stronger effect = higher value.
Where [7] appears, read: H69AR cells + 2 uM doxorubicin, measured here: viability with 2 uM doxorubicin, stronger effect = lower value.
Where [8] appears, read: H69AR cells, compound alone cytotoxicity.

Active and inactive are the calls of the source.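 The calls were made as follows, unless noted: active = viability at or below 10% of carrier control in both of two separate runs; inconclusive = viability at or below 10% in only one of the two runs; inactive = the rest.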

Take `O=C(NC1CCCC1)C(c1cccs1)N(Cc1ccco1)C(=O)Cn1nnc(-c2cccs2)n1` (centres undefined): the viability in assay [1] was 71% (inactive); in assay [2], 87.3% (inactive); in assay [3], 92.8% (inactive); in assay [4] (setting [7]), 94.3%; in assay [4] (setting [8]), 92.8%. For the same compound, the differential viability (reversal) in assay [4] (H69AR cells + 2 uM doxorubicin) was -1.47% (inactive). In addition, the inhibition in assay [5] is -8.22% (inactive); in assay [6], -0.48% (inactive).

As to `Cc1ccccc1NC(=O)CN1CCC(NC(=O)Nc2ccccc2)CC1`, the viability is 108% (inactive) in assay [1]; 104% (inactive) in assay [2]; 84.8% (inactive) in assay [3]; 89.1% in assay [4] (setting [7]); 84.8% in assay [4] (setting [8]). Besides, the differential viability (reversal) in assay [4] (H69AR cells + 2 uM doxorubicin) is -4.37% (inactive). Moreover, the inhibition in assay [5] is -7.7% (inactive); in assay [6] it was -3.64% (inactive).

On to `COC(=O)CCC(=O)CN`, for which the viability in assay [1] was 111% (inactive); in assay [2], 92.9% (inactive); in assay [3], 88.6% (inactive); in assay [4] (setting [7]) it was 92.8%; in assay [4] (setting [8]) it was 88.6%. In addition, the differential viability (reversal) in assay [4] (H69AR cells + 2 uM doxorubicin) is -4.23% (inactive). The values for the inhibition in assay [5] and in assay [6] were -1.3% (inactive) and 5.67% (inactive), respectively.

On to `COc1ccccc1C(=O)N1CCN(C(=O)COc2cccc(C)c2)CC1`, for which the viability is 101% (inactive) in assay [1]; 113% (inactive) in assay [2]; 88.6% (inactive) in assay [3]; 85.9% in assay [4] (setting [7]); 88.6% in assay [4] (setting [8]). The differential viability (reversal) in assay [4] (H69AR cells + 2 uM doxorubicin) was 2.75% (inactive). The inhibition in assay [5] is -7.84% (inactive); in assay [6], -0.73% (inactive).

In the case of `O=C(CSc1nc2ccccc2[nH]1)N1CCCCC1`, the viability in assay [1] was 106% (inactive); in assay [2], 102% (inactive); in assay [3], 92.9% (inactive); in assay [4] (setting [7]), 83.9%; in assay [4] (setting [8]), 92.9%. Moreover, the differential viability (reversal) in assay [4] (H69AR cells + 2 uM doxorubicin) is 8.96% (inactive). In addition, the inhibition was -6.44% (inactive) in assay [5] and 5.09% (inactive) in assay [6].

`Cc1ccccc1-n1c(SCc2c(C)noc2C)nnc1-c1ccncc1`: the viability in assay [1] was 92% (inactive); in assay [2], 87.5% (inactive); in assay [3] it was 87.4% (inactive); in assay [4] (setting [7]) it was 79.1%; in assay [4] (setting [8]), 87.4%. Also, the differential viability (reversal) in assay [4] (H69AR cells + 2 uM doxorubicin) was 8.34% (inactive). In addition, the inhibition was -3.78% (inactive) in assay [5] and -2% (inactive) in assay [6].

Take `CCCN1Cc2cccc(C(=O)NCc3cccs3)c2C1=O`: the viability is 86% (inactive) in assay [1]; 111% (inactive) in assay [2]; 90.6% (inactive) in assay [3]; 90.8% in assay [4] (setting [7]); 90.6% in assay [4] (setting [8]). Further, in assay [4] (H69AR cells + 2 uM doxorubicin), the differential viability (reversal) is -0.255% (inactive). Further, the inhibition in assay [5] was -6% (inactive); in assay [6], -1.45% (inactive).

As for `N#Cc1ccc(CSc2nnc(-c3ccccn3)n2-c2ccccc2)cc1`, the viability in assay [1] was 62% (inactive); in assay [2], 93.5% (inactive); in assay [3], 95.1% (inactive); in assay [4] (setting [7]), 89.1%; in assay [4] (setting [8]) it was 95.1%. Also, the differential viability (reversal) in assay [4] (H69AR cells + 2 uM doxorubicin) is 6.06% (inactive). For the same compound, the inhibition in assay [5] was -7.67% (inactive); in assay [6], -1.09% (inactive).

On to `N=c1nc(N2CCCCC2)cc(N)n1O`, for which the viability in assay [1] is 96% (inactive); in assay [2], 89.3% (inactive); in assay [3] it was 99.8% (inactive); in assay [4] (setting [7]), 92%; in assay [4] (setting [8]), 99.8%. The differential viability (reversal) in assay [4] (H69AR cells + 2 uM doxorubicin) was 7.85% (inactive). Also, the values for the inhibition in assay [5] and in assay [6] were -1.17% (inactive) and -1.83% (inactive), respectively.

Take `O=c1[nH]c(NCc2ccccc2)nc2c1CCCC2`: the viability in assay [1] was 87% (inactive); in assay [2] it was 115% (inactive); in assay [3], 104% (inactive); in assay [4] (setting [7]), 96.5%; in assay [4] (setting [8]), 104%. Moreover, in assay [4] (H69AR cells + 2 uM doxorubicin), the differential viability (reversal) is 7.85% (inactive). Further, the inhibition in assay [5] was -4.19% (inactive); in assay [6] it was -10% (inactive).

For the compound `CCCCN(Cc1cc2cc(OC)ccc2[nH]c1=O)C(=O)c1ccccn1`, the viability in assay [1] is 102% (inactive); in assay [2], 98% (inactive); in assay [3] it was 102% (inactive); in assay [4] (setting [7]), 95%; in assay [4] (setting [8]), 102%. For the same compound, in assay [4] (H69AR cells + 2 uM doxorubicin), the differential viability (reversal) was 6.81% (inactive). The inhibition was -5.14% (inactive) in assay [5] and -3.82% (inactive) in assay [6].

Turning to `Cc1cc(=O)oc2cc(OCC(=O)OCC(=O)N3CCc4ccccc43)ccc12`, the viability in assay [1] is 103% (inactive); in assay [2] it was 101% (inactive); in assay [3], 93.2% (inactive); in assay [4] (setting [7]) it was 95.3%; in assay [4] (setting [8]) it was 93.2%. For the same compound, the differential viability (reversal) in assay [4] (H69AR cells + 2 uM doxorubicin) is -2.07% (inactive). Further, the inhibition in assay [5] is -8.38% (inactive); in assay [6], -4.55% (inactive).

Take `Cc1nc(N)[nH]c(=O)c1CCC(=O)OCC(C)C`: the viability in assay [1] is 107% (inactive); in assay [2], 89.7% (inactive); in assay [3], 91.2% (inactive); in assay [4] (setting [7]) it was 93.5%; in assay [4] (setting [8]), 91.2%. Further, the differential viability (reversal) in assay [4] (H69AR cells + 2 uM doxorubicin) was -2.31% (inactive). Also, the inhibition in assay [5] is -0.78% (inactive); in assay [6], -0.66% (inactive).

With `O=C1OC(c2ccc(O)cc2)(c2ccc(O)cc2)c2ccccc21`, the viability in assay [1] was 83% (inactive); in assay [2] it was 48.8% (inactive); in assay [3] it was 102% (inactive); in assay [4] (setting [7]) it was 97.7%; in assay [4] (setting [8]), 102%. Moreover, the differential viability (reversal) in assay [4] (H69AR cells + 2 uM doxorubicin) was 4.57% (inactive). The inhibition in assay [5] is -2.73% (inactive); in assay [6], 8.67% (inactive).

As for `CC(=O)[C@H]1CC[C@H]2[C@@H]3CCC4=CC(=O)CC[C@]4(C)[C@H]3[C@H](O)C[C@]12C`, the viability was 87% (inactive) in assay [1]; 83.6% (inactive) in assay [2]; 100% (inactive) in assay [3]; 96.6% in assay [4] (setting [7]); 100% in assay [4] (setting [8]). Further, the differential viability (reversal) in assay [4] (H69AR cells + 2 uM doxorubicin) was 3.85% (inactive). In addition, the inhibition is 2.08% (inactive) in assay [5] and -6.83% (inactive) in assay [6].

Consider `COCc1[nH]nc2c1C(c1cc(OC)c(O)c(OC)c1)C(C#N)=C(N)O2` (centres undefined), for which the viability in assay [1] is 98% (inactive); in assay [2], 102% (inactive); in assay [3], 93% (inactive); in assay [4] (setting [7]), 95%; in assay [4] (setting [8]), 93%. The differential viability (reversal) in assay [4] (H69AR cells + 2 uM doxorubicin) is -2% (inactive). Further, the inhibition was -10.3% (inactive) in assay [5] and 4.03% (inactive) in assay [6].

With `CC(=O)NCCC(=O)Nc1ccc(C)c(F)c1`, the viability in assay [1] was 110% (inactive); in assay [2], 110% (inactive); in assay [3], 91.4% (inactive); in assay [4] (setting [7]) it was 108%; in assay [4] (setting [8]) it was 91.4%. Moreover, the differential viability (reversal) in assay [4] (H69AR cells + 2 uM doxorubicin) was -17% (inactive). Further, the inhibition in assay [5] was -2.05% (inactive); in assay [6] it was 3.09% (inactive).

In the case of `CCOC(=O)N1CCN(C(=O)COc2cc(=O)n(C)c3ccccc23)CC1`, the viability in assay [1] was 98% (inactive); in assay [2], 98.2% (inactive); in assay [3], 98.2% (inactive); in assay [4] (setting [7]) it was 81.5%; in assay [4] (setting [8]), 98.2%. Also, in assay [4] (H69AR cells + 2 uM doxorubicin), the differential viability (reversal) was 16.7% (inactive). Moreover, the inhibition in assay [5] is 0.91% (inactive); in assay [6], 15.9% (inactive).
